Shown are actives, neighbours in structure and some others; about 1.9% of the full set was active somewhere.
NPY-Y2 antag: NPY-Y2 (human) receptor antagonism. 0.99% of 140,000 active. NPY-Y2 expressing cells, antagonist mode. P49146. inhibition, % at 2.7 µM;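 also: 0% = vehicle with agonist challenge and 100% = reference antagonist with challenge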
Target sequence (P49146 whole entry, looked up): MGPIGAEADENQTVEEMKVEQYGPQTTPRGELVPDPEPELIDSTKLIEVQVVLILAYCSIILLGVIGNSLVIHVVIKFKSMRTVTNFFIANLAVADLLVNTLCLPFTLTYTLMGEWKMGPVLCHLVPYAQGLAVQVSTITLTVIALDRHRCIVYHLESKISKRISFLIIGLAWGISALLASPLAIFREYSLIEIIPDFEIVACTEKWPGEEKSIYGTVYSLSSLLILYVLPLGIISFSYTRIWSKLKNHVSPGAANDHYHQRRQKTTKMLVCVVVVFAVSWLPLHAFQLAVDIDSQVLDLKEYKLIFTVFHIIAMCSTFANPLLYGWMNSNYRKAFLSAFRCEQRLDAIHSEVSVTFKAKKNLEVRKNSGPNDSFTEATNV
NPY-Y1 antag: NPY-Y1 (human) receptor antagonism; P25929; HEK293-CNG Y1 cells, membrane potential fluorescence; NPY at EC95, then isoproterenol; inhibition, % at 3.6 µM; 1% of 200,000 active; AID 1040;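 active = inhibition above the campaign mean inhibition of all tested compounds plus 3 SD, cut at about 20% in these data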;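 also: 0% = DMSO wells given NPY plus isoproterenol and 100% = isoproterenol alone without NPY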
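Material: Y1- and CNG-channel-expressing HEK293 cells / Probe or stimulus: NPY 25 nM then isoproterenol 1 µM plus Ro 20-1724 25 µM / Doses: 3.6 µM single dose, DMSO 0.4% / Schedule: compound incubation 1 h at room temperature, readout 45 min post-stimulation / Signal: membrane potential fluorescence / Benchmarks: isoproterenol-only wells as full block versus NPY-plus-isoproterenol wells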
NPY1 pot ag: human NPY-Y1 potentiation or agonism, primary screen; AID 1304; P25929; NPY-Y1 expressing cells, potentiator/agonist activation; 0.37% of 220,000 active; activation, % at 3.6 µM; in the data active = activation above about 33%, passing the limit was not always enough;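 also: cells stimulated with NPY at EC10 then isoproterenol at EC100; 0% = low agonist plus stimulus and 100% = saturating agonist plus stimulus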
NPY2 pot ag: potentiates or activates human NPY-Y2 receptor; cells expressing NPY-Y2, potentiator/agonist read-out; activation, % at 3.6 µM; 0.45% of 220,000 active; in the data active = activation above about 27%;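 also: cells stimulated with NPY near EC25 plus isoproterenol at EC100; 0% = vehicle plus submaximal agonist and 100% = vehicle plus saturating agonist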
NPY1 antag conf: confirmation of human neuropeptide Y receptor Y1 antagonists; inhibition, % at 3.6 µM; 21% of 1,200 active; HEK293-CNG NPY-Y1, membrane potential fluorescence, cAMP; NPY challenge against isoproterenol-raised cAMP; shares compounds with NPY-Y1 antag; in the data active = inhibition above about 20%;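 also: 0% = vehicle with agonist plus stimulus and 100% = stimulus alone without agonist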
NPY2 antag ctr: human NPY-Y2 antagonism in NPY-Y1 counter-screen. shares compounds with NPY-Y1 antag. HEK293 NPY-Y2 CNG membrane potential fluorescence; cells given NPY, then isoproterenol. inhibition, % at 3.6 µM. 28% of 1,200 active;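 also: 0% = DMSO with agonist challenge and 100% = reference antagonist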
NPY-Y1 pot conf: human NPY-Y1 potentiation or agonism, confirmation; shares compounds with NPY1 pot ag; cell-based NPY-Y1 potentiator/agonist assay; activation, % at 3.6 µM; 20% of 280 active; AID 1546; in the data active = activation above about 45%;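 also: cells challenged with NPY at its EC10 plus isoproterenol stimulus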
NPY-Y2 counter: potentiates or activates NPY-Y2, counter-screen for NPY-Y1 hits | shares compounds with NPY1 pot ag | HEK293-CNG cells, membrane-potential fluorescence (FLIPR), 1536-well | activation, % at 3.6 µM | 20% of 280 active | AID 1649; in the data active = activation above about 33%
NPY-Y1 agonist: human NPY-Y1 agonism as potentiator counter-screen; shares compounds with NPY1 pot ag; HEK293 Y1-CNGC, membrane potential fluorescence, agonist mode; activation, % at 3.6 µM; 50% of 280 active;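 active = percent activation above the mean of DMSO-only control wells plus 3 SD of those wells, cut at about 18% in these data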;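 also: cells challenged with isoproterenol plus Ro 20-1724 with no NPY in test wells; Y1 agonism lowers isoproterenol-driven cAMP and reduces probe fluorescence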
NPY-Y2 agonist: human NPY-Y2 agonism as NPY-Y1 counter-screen; AID 1698; 67% of 280 active; HEK293 Y2-CNGC, membrane potential fluorescence, agonist mode; activation, % at 3.6 µM; shares compounds with NPY1 pot ag;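 active = activation above the solvent-only control wells' mean plus 3 SD, cut at about 11% in these data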;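 also: 0% = DMSO with isoproterenol and 100% = 40 nM NPY maximal response; agonism lowers cAMP so well fluorescence drops in active wells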
CNGC counter: counter-screen for NPY-Y1 potentiators or agonists: CNG channel inhibitors; HEK293-CNG parental, isoproterenol cAMP, membrane potential fluorescence; 42% of 280 active; shares compounds with NPY1 pot ag; inhibition, % at 3.6 µM;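 active = inhibition above the mean of stimulated solvent-only control wells plus 3 SD, cut at about 22% in these data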;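 also: 0% = isoproterenol-stimulated DMSO wells and 100% = unstimulated DMSO wells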
NPY-Y2 confirm: confirmation of human NPY-Y2 receptor potentiators or agonists | shares compounds with NPY2 pot ag | activation, % at 3.6 µM | 20% of 450 active | AID 1539 | cell-based NPY-Y2 potentiator/agonist assay; in the data active = activation above about 33%
NPY-Y1 potentiator: counter-screen for NPY-Y2 potentiators or agonists: NPY-Y1 potentiators or agonists | shares compounds with NPY2 pot ag | Y1 HEK293-CNG cells, membrane potential fluorescence | activation, % at 3.6 µM | 20% of 450 active | AID 1651; in the data active = activation above about 45%;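 also: cells stimulated with submaximal NPY then isoproterenol with phosphodiesterase inhibitor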
NPY-Y1 agonist 2: activates human NPY-Y1, counter-screen for NPY-Y2 potentiators; shares compounds with NPY2 pot ag; HEK293 Y1-CNGC, membrane potential fluorescence, agonism; activation, % at 3.6 µM; 37% of 450 active;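 active = activation above the mean of DMSO-only control wells plus 3 SD, cut at about 18% in these data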;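 also: cells stimulated with 1 µM isoproterenol plus the PDE inhibitor Ro 20-1724; 0% = isoproterenol with DMSO and no NPY and 100% = 40 nM NPY; Y1 agonists lower the membrane potential dye signal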
CNGC inh: counter-screen for NPY-Y2 potentiators: inhibitors of CNG channel activity. inhibition, % at 3.6 µM. shares compounds with NPY2 pot ag. HEK293-CNG parental, isoproterenol cAMP, membrane potential fluorescence. 32% of 450 active;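 active = inhibition above the control-well mean plus 3 SD of those wells, cut at about 22% in these data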;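 also: 0% = DMSO with isoproterenol and 100% = DMSO without isoproterenol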
NPY-Y2 ag 2: activates human NPY-Y2 receptor in potentiator counter-screen; shares compounds with NPY2 pot ag; HEK293 Y2/CNGC cells, membrane potential fluorescence, agonist mode; activation, % at 3.6 µM; 56% of 450 active; AID 1710;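 active = activation above the mean of solvent-only control wells plus 3 SD, cut at about 10% in these data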;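 also: cells stimulated by isoproterenol with no NPY added so direct agonism is tested; 0% = DMSO with isoproterenol alone and 100% = NPY at EC100 plus isoproterenol; agonism lowers probe fluorescence through less cAMP and CNG channel opening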
Starred values were filed as active, the others as inactive; nt = no result shown. Rule as the data show it, unless noted: active = inhibition above about 17%; inactive = the rest.

SMILES | NPY-Y2 antag | NPY-Y1 antag | NPY1 pot ag | NPY2 pot ag | NPY-Y2 confirm | NPY-Y1 potentiator | NPY-Y1 agonist 2 | CNGC inh | NPY-Y2 ag 2 | others
O=c1c2ccccc2nc(-c2ccccc2)n1-c1cccc(O)c1 | nt | -3 | -4 | 0 | nt | nt | nt | nt | nt
CC1CCN(C(=O)CCl)CC1 | 0 | 6 | -4 | 4 | nt | nt | nt | nt | nt
COP(=O)(CC(=O)O)c1ccccc1 (stereo not drawn) | 0 | 2 | 26 | 6 | nt | nt | nt | nt | nt
COc1nc(NCC2CCCO2)nc(N2CC3CC(C2)c2cccc(=O)n2C3)n1 (stereo not drawn) | nt | nt | 15 | -2 | nt | nt | nt | nt | nt
O=C(O)c1sc2cc(Cl)ccc2c1Cl | nt | nt | -9 | -23 | nt | nt | nt | nt | nt
CN1CCN(c2cccc3c2C(=O)c2ccccc2C3=O)CC1 | -2 | -5 | 23 | 33* | 29 | 33 | 18* | 24* | 33*
O=C(Nc1ccncc1)c1cccn(Cc2ccccc2)c1=O | nt | -4 | 20 | 34* | 2 | -33 | -25 | -15 | -10
O=c1[nH]c(=O)n(CCc2ccccc2)c(O)c1C=NC1CC1 | nt | nt | -7 | 73* | -1 | 0 | -3 | 3 | -3
CNCC(O)c1cccc(OC(=O)c2ccccc2C)c1 (stereo not drawn) | 9 | 22* | -30 | 7 | nt | nt | nt | nt | nt | NPY1 antag conf=3;NPY2 antag ctr=6
CCC(=NCc1ccc(F)cc1)c1c(O)n(C)c(=O)n(C)c1=O | 3 | 4 | 37* | 0 | nt | nt | nt | nt | nt | NPY-Y1 pot conf=-22;NPY-Y2 counter=-13;NPY-Y1 agonist=-24;NPY-Y2 agonist=-9;CNGC counter=-16
C=CCNC(=S)Nc1ccc(OC(=O)Nc2ccc(Cl)c(Cl)c2)cc1 | nt | nt | 12 | 83* | 10 | 7 | 2 | 9 | 10
CCc1nc(N2CCNCC2)c(C#N)c2c1CSC(C)(C)C2 | 3 | -12 | 92* | 89* | nt | nt | nt | nt | nt
